Assay results reported in ChEMBL document CHEMBL5724801, “EUbOPEN Chemogenomics Library - Multiplex” (2024).
“And” between values parts separate entries of the source, which are not always exact repeats. Identical values can stand only once.

Test system: HEK-293T
Assay: Multiplex assay against HEK293T
Assay type: toxicity, cell-based
Conditions: human
How it was run: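 Live cells were stained at seeding with Hoechst33342, BioTracker Green Microtubule Cytoskeleton Dye, MitoTracker Red and Annexin V Alexa Fluor 680, then imaged on a CQ1 microscope at 37°C and 5% CO2 after compound addition. CellPathfinder machine-learning gating split cells into Hoechst high-intensity objects or normal cells. Normal cells were split into healthy, pyknosed or fragmented nuclei, and pyknosed cells into mitotic or apoptotic. Tubulin, mitochondrial-mass and membrane-permeability phenotypes are per cents of healthy-nucleus cells.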

[1] = 12 h, 1 µM, compound concentration 1 uM
[2] = 12 h, 10 µM, compound concentration 10 uM
[3] = 24 h, 1 µM, compound concentration 1 uM
[4] = 24 h, 10 µM, compound concentration 10 uM
[5] = 48 h, 1 µM, compound concentration 1 uM
[6] = 48 h, 10 µM, compound concentration 10 uM

Structure (SMILES): Cl.Clc1ccc2nsnc2c1NC1=NCCN1 [TIZANIDINE HYDROCHLORIDE]
- Population Apoptotic (%) [1]: 39% and 44%
- Population Fragmented Nuclei (%) [1]: 9% and 2%
- Population Healthy Nuclei (%) [1]: 80% and 83%
- Population Hoechst High Intensity Objects (%) [1]: 8% and 9%
- Population Membrane Permeable-Phenotype (%) [1]: 0%
- Population Mitochondria Different-Phenotype (%) [1]: 36% and 62%
- Population Mitotic Cells (%) [1]: 60% and 55%
- Population Normal (%) [1]: 91% and 90%
- Population Pyknosed Nuclei (%) [1]: 9% and 13%
- Population Tubulin-Different-Phenotype (%) [1]: 26% and 20%
- Total Cell Count [1]: 474 and 373
- Population Apoptotic (%) [2]: 30% and 46%
- Population Fragmented Nuclei (%) [2]: 9% and 7%
- Population Healthy Nuclei (%) [2]: 80% and 79%
- Population Hoechst High Intensity Objects (%) [2]: 6% and 4%
- Population Membrane Permeable-Phenotype (%) [2]: 0%
- Population Mitochondria Different-Phenotype (%) [2]: 45% and 67%
- Population Mitotic Cells (%) [2]: 70% and 53%
- Population Normal (%) [2]: 93% and 95%
- Population Pyknosed Nuclei (%) [2]: 9% and 13%
- Population Tubulin-Different-Phenotype (%) [2]: 32% and 27%
- Total Cell Count [2]: 450 and 343
- Population Apoptotic (%) [3]: 32% and 45%
- Population Fragmented Nuclei (%) [3]: 11% and 10%
- Population Healthy Nuclei (%) [3]: 79% and 80%
- Population Hoechst High Intensity Objects (%) [3]: 4% and 5%
- Population Membrane Permeable-Phenotype (%) [3]: 0%
- Population Mitochondria Different-Phenotype (%) [3]: 20% and 38%
- Population Mitotic Cells (%) [3]: 67% and 54%
- Population Normal (%) [3]: 95% and 94%
- Population Pyknosed Nuclei (%) [3]: 8%
- Population Tubulin-Different-Phenotype (%) [3]: 17% and 15%
- Total Cell Count [3]: 597 and 434
- Population Apoptotic (%) [4]: 32% and 29%
- Population Fragmented Nuclei (%) [4]: 11% and 10%
- Population Healthy Nuclei (%) [4]: 78% and 81%
- Population Hoechst High Intensity Objects (%) [4]: 5% and 6%
- Population Membrane Permeable-Phenotype (%) [4]: 1% and 0%
- Population Mitochondria Different-Phenotype (%) [4]: 23% and 46%
- Population Mitotic Cells (%) [4]: 67% and 70%
- Population Normal (%) [4]: 94% and 93%
- Population Pyknosed Nuclei (%) [4]: 9% and 7%
- Population Tubulin-Different-Phenotype (%) [4]: 18%
- Total Cell Count [4]: 621 and 443
- Population Apoptotic (%) [5]: 17% and 33%
- Population Fragmented Nuclei (%) [5]: 16% and 14%
- Population Healthy Nuclei (%) [5]: 77% and 79%
- Population Hoechst High Intensity Objects (%) [5]: 2% and 3%
- Population Membrane Permeable-Phenotype (%) [5]: 3% and 1%
- Population Mitochondria Different-Phenotype (%) [5]: 13% and 19%
- Population Mitotic Cells (%) [5]: 82% and 66%
- Population Normal (%) [5]: 97% and 96%
- Population Pyknosed Nuclei (%) [5]: 6%
- Population Tubulin-Different-Phenotype (%) [5]: 10% and 7%
- Total Cell Count [5]: 1005 and 661
- Population Apoptotic (%) [6]: 24% and 25%
- Population Fragmented Nuclei (%) [6]: 19% and 13%
- Population Healthy Nuclei (%) [6]: 74% and 81%
- Population Hoechst High Intensity Objects (%) [6]: 3% and 5%
- Population Membrane Permeable-Phenotype (%) [6]: 1%
- Population Mitochondria Different-Phenotype (%) [6]: 13% and 23%
- Population Mitotic Cells (%) [6]: 75%
- Population Normal (%) [6]: 96% and 94%
- Population Pyknosed Nuclei (%) [6]: 5% and 4%
- Population Tubulin-Different-Phenotype (%) [6]: 10% and 19%
- Total Cell Count [6]: 995 and 600

Structure (SMILES): COCCNc1cc(NC(=O)N2CCCc3cc(CN4CCOCC4=O)c(C=O)nc32)ncc1C#N
- Population Apoptotic (%) [1]: 8.39% and 10.83%
- Population Fragmented Nuclei (%) [1]: 1.89% and 2%
- Population Hoechst High Intensity Objects (%) [1]: 0% and 0.66%
- Population Membrane Permeable-Phenotype (%) [1]: 0.45% and 0%
- Population Mitochondria Different-Phenotype (%) [1]: 40% and 29.63%
- Population Mitotic Cells (%) [1]: 91.61% and 89.17%
- Population Normal (%) [1]: 100% and 99.34%
- Population Pyknosed Nuclei (%) [1]: 38.65% and 80%
- Total Cell Count [1]: 370 and 151
- Population Apoptotic (%) [2]: 13.28% and 9.24%
- Population Fragmented Nuclei (%) [2]: 3.21% and 5.33%
- Population Hoechst High Intensity Objects (%) [2]: 0.71% and 0%
- Population Membrane Permeable-Phenotype (%) [2]: 0.7% and 4.35%
- Population Mitochondria Different-Phenotype (%) [2]: 34.27% and 17.39%
- Population Mitotic Cells (%) [2]: 86.72% and 90.76%
- Population Normal (%) [2]: 99.29% and 100%
- Population Pyknosed Nuclei (%) [2]: 45.71% and 79.33%
- Population Tubulin-Different-Phenotype (%) [2]: 22.38% and 30.43%
- Total Cell Count [2]: 282 and 150
- Population Apoptotic (%) [3]: 12.59% and 11.28%
- Population Fragmented Nuclei (%) [3]: 1.33% and 4.05%
- Population Hoechst High Intensity Objects (%) [3]: 0%
- Population Membrane Permeable-Phenotype (%) [3]: 1.6% and 0%
- Population Mitochondria Different-Phenotype (%) [3]: 19.15% and 9.09%
- Population Mitotic Cells (%) [3]: 87.41% and 88.72%
- Population Normal (%) [3]: 100%
- Population Pyknosed Nuclei (%) [3]: 27.19% and 76.88%
- Population Apoptotic (%) [4]: 27.05% and 20.97%
- Population Fragmented Nuclei (%) [4]: 2.91% and 3.95%
- Population Healthy Nuclei (%) [4]: 67.48% and 25.99%
- Population Hoechst High Intensity Objects (%) [4]: 0.24% and 0%
- Population Membrane Permeable-Phenotype (%) [4]: 1.44% and 0%
- Population Mitochondria Different-Phenotype (%) [4]: 24.82% and 19.57%
- Population Mitotic Cells (%) [4]: 72.95% and 79.03%
- Population Normal (%) [4]: 99.76% and 100%
- Population Pyknosed Nuclei (%) [4]: 29.61% and 70.06%
- Population Tubulin-Different-Phenotype (%) [4]: 39.21% and 21.74%
- Total Cell Count [4]: 413 and 177
- Population Apoptotic (%) [5]: 7.19% and 11.39%
- Population Fragmented Nuclei (%) [5]: 2.68% and 2.4%
- Population Healthy Nuclei (%) [5]: 85.58% and 59.62%
- Population Hoechst High Intensity Objects (%) [5]: 0%
- Population Membrane Permeable-Phenotype (%) [5]: 6% and 3.23%
- Population Mitochondria Different-Phenotype (%) [5]: 14.96% and 30.65%
- Population Mitotic Cells (%) [5]: 92.81% and 88.61%
- Population Normal (%) [5]: 100%
- Population Apoptotic (%) [6]: 11.67% and 18.75%
- Population Fragmented Nuclei (%) [6]: 2.84% and 5.15%
- Population Healthy Nuclei (%) [6]: 81.65% and 53.65%
- Population Hoechst High Intensity Objects (%) [6]: 0%
- Population Membrane Permeable-Phenotype (%) [6]: 4.91% and 4%
- Population Mitochondria Different-Phenotype (%) [6]: 35.13% and 34.4%
- Population Mitotic Cells (%) [6]: 88.33% and 81.25%
- Population Normal (%) [6]: 100%
- Population Pyknosed Nuclei (%) [6]: 15.5% and 41.2%
